Source: ChEMBL document CHEMBL3826928, “Incorporation of Phosphonate into Benzonaphthyridine Toll-like Receptor 7 Agonists for Adsorption to Aluminum Hydroxide” (J Med Chem, 2016)

Key:
[1] = target: T1, Toll-like receptor 7 (Homo sapiens) (UniProt Q9NYK1); assay: Agonist activity at TLR7 in human PBMC assessed as induction of IL-6 secretion in supernatant after 18 hrs relative to resiquimod; type: cell-based
T1 sequence (whole entry): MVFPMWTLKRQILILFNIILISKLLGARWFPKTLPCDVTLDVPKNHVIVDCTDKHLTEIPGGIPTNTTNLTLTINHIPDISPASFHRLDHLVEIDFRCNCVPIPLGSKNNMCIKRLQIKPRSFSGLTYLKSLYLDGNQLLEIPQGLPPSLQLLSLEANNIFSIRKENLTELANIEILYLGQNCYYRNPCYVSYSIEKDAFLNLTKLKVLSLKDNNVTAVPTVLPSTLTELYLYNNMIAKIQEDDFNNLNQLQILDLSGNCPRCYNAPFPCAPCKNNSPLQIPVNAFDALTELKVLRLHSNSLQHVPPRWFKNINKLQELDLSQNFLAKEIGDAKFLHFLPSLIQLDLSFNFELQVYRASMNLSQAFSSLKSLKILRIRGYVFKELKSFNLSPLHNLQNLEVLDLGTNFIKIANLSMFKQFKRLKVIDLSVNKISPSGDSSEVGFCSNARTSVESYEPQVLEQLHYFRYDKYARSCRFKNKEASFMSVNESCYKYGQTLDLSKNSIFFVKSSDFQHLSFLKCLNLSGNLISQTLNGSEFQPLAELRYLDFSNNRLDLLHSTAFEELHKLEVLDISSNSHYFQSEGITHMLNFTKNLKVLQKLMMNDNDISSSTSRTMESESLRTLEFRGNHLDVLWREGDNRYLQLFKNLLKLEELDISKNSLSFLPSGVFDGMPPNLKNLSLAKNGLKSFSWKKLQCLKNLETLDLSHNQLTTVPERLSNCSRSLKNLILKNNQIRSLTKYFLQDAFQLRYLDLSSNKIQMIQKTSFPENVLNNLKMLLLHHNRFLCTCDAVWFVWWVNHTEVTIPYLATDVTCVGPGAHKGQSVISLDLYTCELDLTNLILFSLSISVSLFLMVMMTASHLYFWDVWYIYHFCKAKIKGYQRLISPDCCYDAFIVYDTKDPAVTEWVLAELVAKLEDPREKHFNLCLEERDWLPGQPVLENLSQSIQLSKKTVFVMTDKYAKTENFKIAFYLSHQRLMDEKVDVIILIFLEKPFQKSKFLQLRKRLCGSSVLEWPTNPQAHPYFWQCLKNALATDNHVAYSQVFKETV
Summary of the method: (§1)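 Isolated human PBMCs washed in PBS, resuspended in RPMI1640 with 10% heat-inactivated FBS, pyruvate, HEPES, at 1 × 10⁶ cells/mL. Compounds as in-situ sodium salts from 10 mM aqueous stocks, 3-fold 10-point dilutions from 30 μM.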

Toll-like receptor 7 [2] = target: T2, Toll-like receptor 7 (Homo sapiens, UniProt Q9NYK1); assay: Agonist activity at TLR7 in human PBMC assessed as induction of IL-6 secretion in supernatant after 18 hrs; settings: read-out: EC50; summary of the method: as §1
T2 sequence (Q9NYK1 whole entry): T1 sequence (whole entry)

Toll-like receptor 7 [3] = target: T2, Toll-like receptor 7; assay: Agonist activity at human TLR7 expressed in HEK293 cells incubated for 6 hrs by luciferase reporter gene assay; type: cell-based
Summary of the method: (§2)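 HEK293 stably carrying NF-κB-firefly luciferase reporter plus human TLR7 (best resiquimod-responding clone), maintained under puromycin/blasticidin. 25 000 cells per well in DMEM with 3% FCS.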

[4] = target: T3, Toll-like receptor 8 (Homo sapiens) (UniProt Q9NR97); assay: Agonist activity at human TLR8 expressed in HEK293 cells up to 30 uM incubated for 6 hrs by luciferase reporter gene assay relative to resiquimod; type: cell-based
T3 sequence (whole entry): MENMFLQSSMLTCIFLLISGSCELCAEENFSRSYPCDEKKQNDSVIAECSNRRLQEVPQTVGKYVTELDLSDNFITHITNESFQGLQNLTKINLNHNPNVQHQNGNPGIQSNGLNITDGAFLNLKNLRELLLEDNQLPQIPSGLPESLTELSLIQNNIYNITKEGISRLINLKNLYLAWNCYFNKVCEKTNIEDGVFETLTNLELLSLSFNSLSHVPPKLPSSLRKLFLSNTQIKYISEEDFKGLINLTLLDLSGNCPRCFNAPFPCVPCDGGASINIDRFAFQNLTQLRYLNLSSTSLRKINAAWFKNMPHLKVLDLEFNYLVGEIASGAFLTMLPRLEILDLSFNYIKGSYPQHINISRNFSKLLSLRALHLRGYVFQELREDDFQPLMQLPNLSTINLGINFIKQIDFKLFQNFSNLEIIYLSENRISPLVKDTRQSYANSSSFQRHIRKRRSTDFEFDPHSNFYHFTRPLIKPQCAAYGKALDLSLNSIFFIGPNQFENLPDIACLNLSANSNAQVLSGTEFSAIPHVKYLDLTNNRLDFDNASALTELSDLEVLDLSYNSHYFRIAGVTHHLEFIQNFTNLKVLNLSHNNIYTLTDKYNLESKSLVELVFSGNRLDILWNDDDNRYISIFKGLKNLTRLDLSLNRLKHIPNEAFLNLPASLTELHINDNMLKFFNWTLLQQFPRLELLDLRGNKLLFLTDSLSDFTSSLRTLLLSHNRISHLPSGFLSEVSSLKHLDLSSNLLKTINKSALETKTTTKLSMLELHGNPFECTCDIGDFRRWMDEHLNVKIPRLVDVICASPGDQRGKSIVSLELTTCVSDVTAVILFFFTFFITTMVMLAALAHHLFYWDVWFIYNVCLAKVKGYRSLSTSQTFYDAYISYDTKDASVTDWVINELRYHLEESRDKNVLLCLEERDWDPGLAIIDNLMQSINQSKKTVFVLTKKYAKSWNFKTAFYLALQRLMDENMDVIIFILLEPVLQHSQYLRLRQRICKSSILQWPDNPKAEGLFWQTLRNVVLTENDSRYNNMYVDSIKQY

[5] = target: T1, Toll-like receptor 7 (Homo sapiens); assay: Agonist activity at human TLR7 expressed in HEK293 cells incubated for 6 hrs by luciferase reporter gene assay relative to resiquimod; type: cell-based; summary of the method: as §2

Row | Structure (SMILES) | %max [1] | EC50 (Toll-like receptor 7 [2]) | EC50 (Toll-like receptor 7 [3]) | Activity [4] | %max [5]
1 | Cc1cc(OCCOCCOCCP(=O)(O)O)ccc1CCc1cnc2c(N)nc3cc(CCC(=O)O)ccc3c2c1 | 58% | 490 nM | 350 nM | < 5% | 110%
2 | Cc1ccc2c(c1)nc(N)c1ncc(CCc3ccc(OCCCP(=O)(O)O)cc3C)cc12 | – | 30000 nM | 230 nM | < 5% | –
3 | Cc1ccc2c(c1)nc(N)c1ncc(CCc3ccc(OCCOCCOCCC(F)(F)P(=O)(O)O)cc3C)cc12 | 36% | 980 nM | 1200 nM | < 5% | 95%

Results, then the compound that gave them:

Row | %max [1] | EC50 (Toll-like receptor 7 [2]) | EC50 (Toll-like receptor 7 [3]) | Activity [4] | %max [5] | Structure (SMILES)
4 | 35% | 2100 nM | 39 nM | < 5% | 100% | Cc1cc(OCCOCCOCCC(F)(F)P(=O)(O)O)ccc1CCc1cnc2c(N)nc3cc(CCC(=O)O)ccc3c2c1
5 | 35% | 360 nM | 240 nM | < 5% | 95% | Cc1cc(OCCCC(F)(F)P(=O)(O)O)ccc1CCc1cnc2c(N)nc3cc(CCC(=O)O)ccc3c2c1
